Source: PubChem
Only some compounds are listed: those with a hit (about 3.5% of all), similar ones and a draw of the others.
MrgX1 antag – antagonists of human MrgX1 receptor; Q96LB2; MRGX1-HEK293 calcium flux, Fluo-4, BAM8-22 antagonism; hits give low values; B-score at 10 µM; 310,000 compounds, 1.3% hits;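 active means calcium-response B-score plate-corrected more than 3 library SD below zero, starting fluorescence within 5 deviations, no agonist response on first addition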;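 further: peak minus trough fluorescence over baseline after final BAM8-22 challenge near maximal dose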
Target sequence (Q96LB2 whole entry, looked up): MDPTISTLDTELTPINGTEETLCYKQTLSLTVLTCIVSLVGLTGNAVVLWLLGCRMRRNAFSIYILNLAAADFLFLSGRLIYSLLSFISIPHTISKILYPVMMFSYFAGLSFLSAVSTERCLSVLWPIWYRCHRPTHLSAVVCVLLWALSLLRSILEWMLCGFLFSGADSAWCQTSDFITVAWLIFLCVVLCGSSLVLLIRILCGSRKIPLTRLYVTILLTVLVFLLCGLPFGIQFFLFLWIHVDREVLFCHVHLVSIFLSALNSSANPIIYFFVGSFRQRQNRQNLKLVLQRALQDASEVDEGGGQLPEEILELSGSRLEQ
MrgX1 ag – human MrgX1 receptor agonism, primary screen. Q96LB2. MrgX1-HEK293 cells, Fluo-4 calcium fluorescence, agonist mode; hits give high values. B-score at 10 µM. 310,000 compounds, 0.44% hits. AID 588627;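 active means calcium response B-score plate-corrected fluorescence ratio at least 3 library SD, with starting fluorescence B-score inside 5 SD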
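System – MrgX1-expressing HEK293 cells · Incubation – cells plated overnight, dye loaded 0.5 h 37 °C, 0.5 h room temperature · Technique – kinetic Fluo-4 NW fluorescence of intracellular calcium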
RGS4 act – potentiators or activators of RGS4. HEK293 M3R/inducible RGS4, carbachol calcium flux Fluo4; hits give low values. B-score at 10 µM. 310,000 compounds, 0.92% hits. AID 463111;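 active means B-score of the integrated calcium signal more than 4 SD below the library mean, with starting fluorescence not abnormally high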;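 further: negative B-score means reduced calcium response which marks RGS4 activation or potentiation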
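Assay system: HEK293 FlpIn-TREx cells, stable M3R, doxycycline-inducible RGS4 / Probe or stimulus: carbachol, ECmax concentration / Times: overnight RGS4 induction, 30 min dye load 37 °C, 20 min compound RT / Signal: kinetic calcium fluorescence imaging with Fluo4-AM dye, 2 µM / Measure: Agonist-evoked peak-minus-minimum fluorescence over baseline, integrated ratio, B score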
RGS4 block – human RGS4 inhibition. 310,000 compounds, 0.45% hits. HEK293 M3R/RGS4 inducible, Fluo-4 calcium flux; hits give high values; triggered by carbachol at its EC20. AID 463165. P49798. B-score at 10 µM;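 active means B-score, a plate-corrected calcium signal, over three deviations above library mean, with baseline fluorescence within five deviations of library mean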;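 further: RGS4 expression induced by doxycycline in cells with stable M3 receptor; B-score is computed from the integrated fluorescence ratio over baseline after carbachol; higher B-score means a larger calcium signal and so more RGS4 inhibition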
Target sequence (P49798 whole entry, looked up): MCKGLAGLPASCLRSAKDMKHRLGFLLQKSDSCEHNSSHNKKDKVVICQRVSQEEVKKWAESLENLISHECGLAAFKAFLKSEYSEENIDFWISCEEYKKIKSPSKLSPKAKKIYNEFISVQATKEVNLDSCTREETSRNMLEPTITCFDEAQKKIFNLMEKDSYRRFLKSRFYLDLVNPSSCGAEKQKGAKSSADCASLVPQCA
MrgX1 allo act – allosterically activates human MrgX1 receptor signaling. Q96LB2. MrgX1-HEK293, Fluo-4 calcium flux, FDSS; hits give high values. B-score at 10 µM. 310,000 compounds, 0.63% hits;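 active means plate-corrected calcium response at least 3 library SD above typical, normal starting fluorescence, not activating the receptor alone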;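 further: compound read alongside a low EC10 to EC30 dose of BAM8-22 agonist; peak minus trough fluorescence over baseline measured at the second addition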
RGS4 block valid – RGS4 inhibitor validation | shares compounds with RGS4 block | HEK293 M3R/RGS4, carbachol calcium Fluo-4 fluorescence; carbachol added at its EC20; 0 = buffer wells, 100 = carbachol control | calcium response, % at 10 µM | 1,700 compounds, 65% hits | AID 492999;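 active means duplicate-averaged calcium response above the buffer-only control mean plus 5 SD of those controls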;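 further: integrated fluorescence ratio F max minus min over baseline F0; higher response in RGS4-induced cells means RGS4 inhibition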
M3R Ca ctr – non-induced cell nonspecific activity of RGS4 inhibitors; shares compounds with RGS4 block; HEK293 M3R non-induced, carbachol calcium Fluo-4; submaximal (EC20) carbachol stimulus; buffer wells 0%, carbachol control wells 100%; activity (percent), % at 10 µM; 1,900 compounds, 20% hits; AID 493000; call rule not given here;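 further: RGS4 induction absent so cells express M3R without RGS4; higher means more calcium signal and flags a non-specific hit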
RGS4 inh ctr2 – second counter-screen for RGS4 inhibitors: non-induced cells without carbachol; shares compounds with RGS4 block; HEK293 M3R/RGS4 non-induced, Fluo-4 calcium, no carbachol; normalised: buffer wells 0%, carbachol wells 100%; calcium response (agonist-mode artifact), % at 10 µM; 1,900 compounds, 22% hits; AID 493001;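 active means duplicate-averaged calcium rise in uninduced cells above buffer wells' mean plus 5 SD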
Large screens that a line does not name were inactive (follow-up assays come after a bar, where shown).

O=[N+]([O-])/C=C/c1cn(Cc2ccccc2)c2ccccc12	RGS4 block 15.5 | RGS4 block valid 35.0% | M3R Ca ctr inactive | RGS4 inh ctr2 88.0%
COc1ccccc1C(=O)N1CCNC(=O)C1CC(=O)Nc1cccc(C)c1 (stereo not given)	RGS4 block 5.09 | RGS4 block valid inactive | M3R Ca ctr inactive | RGS4 inh ctr2 inactive
O=C(c1ccco1)N1CCN(c2ncnc3c(-c4ccc(Cl)cc4)nsc23)CC1	RGS4 block 5.2 | RGS4 block valid inactive | M3R Ca ctr inactive | RGS4 inh ctr2 inactive
CN(CC(=O)Nc1ccccc1C(F)(F)F)C(=O)c1cc([N+](=O)[O-])ccc1N1CCOCC1	none
Cc1cc(=O)oc2c3c(cc(OCC(=O)N[C@@H](C)C(=O)O)c12)OC(C)(C)CC3	none | M3R Ca ctr inactive | RGS4 inh ctr2 inactive
O=C(N/N=C/c1ccc(O)cc1)NC12CC3CC(CC(C3)C1)C2	RGS4 block 5.2 | RGS4 block valid 20% | M3R Ca ctr 58% | RGS4 inh ctr2 11%
CSCC[C@H](NC(=O)c1ccco1)c1nnc2ccccn12	none
COC(=O)C1=C(C)N(C2CCCCC2)C(=O)/C1=C\c1cccs1	RGS4 block 5.7 | RGS4 block valid 10% | M3R Ca ctr inactive | RGS4 inh ctr2 inactive
CN(C)c1ccc(S(=O)(=O)N2CCCCC2)cc1NC(=O)COc1ccccc1F	none
O=C(/C=C/c1ccc(Cl)cc1)c1cccnc1	none
CC(Sc1nc(-c2ccco2)nc2c1c(=O)n(C)c(=O)n2C)C(=O)O (stereo not given)	none
Cc1csc2nc(SCC(=O)Nc3ccccc3F)[nH]c(=O)c12	none
CC(C)/C=C1\CC/C(=C\c2cccnc2)C1=O	none | M3R Ca ctr inactive | RGS4 inh ctr2 inactive
CCCCCCNC(=O)CC(NS(=O)(=O)c1ccc(OC)cc1)C(C)C (stereo not given)	none
CC1CCC2C(=O)N(c3ccc(C(=O)Oc4cccc5cccnc45)cc3)C(=O)C2C1 (stereo not given)	RGS4 block 5.2 | RGS4 block valid 25% | M3R Ca ctr inactive | RGS4 inh ctr2 inactive
O=C(CNc1n[nH]c(=O)[nH]c1=O)N/N=C/C=C/c1ccccc1	none
COc1ccc(N(CC(=O)Nc2nccs2)S(=O)(=O)c2c(C)[nH]c(=O)[nH]c2=O)cc1	none
CCOC(=O)[C@@H]1[C@H]2COc3ccccc3[C@@H]2N2C(=O)N(c3ccc(F)cc3)C(=O)[C@]12C	none | RGS4 block valid inactive | M3R Ca ctr inactive | RGS4 inh ctr2 inactive
COC(=O)c1cn(C(=O)/C=C/c2ccc(OC)c(OC)c2)c2ccccc12	RGS4 block 4.7 | RGS4 block valid inactive | M3R Ca ctr inactive | RGS4 inh ctr2 inactive
O=C(CC1C(=O)NCCN1C(=O)Nc1ccccc1)Nc1cccc(Cl)c1 (stereo not given)	none | RGS4 block valid inactive | M3R Ca ctr inactive | RGS4 inh ctr2 inactive
CN1CCN(CCCC(=O)c2ccc(F)cc2)CC1	none
CCOC(=O)[C@@H]1[C@H]2COc3ccccc3[C@H]2N2C(=O)N(c3cccc(F)c3)C(=O)[C@]12C	none | RGS4 block valid inactive | M3R Ca ctr inactive | RGS4 inh ctr2 inactive
Cc1ccc(C)c(N(CC(=O)NCc2ccco2)C(=O)CNS(=O)(=O)c2ccc(F)cc2)c1	none
CCCCC1=CC2=C(c3ccco3)C(=O)C(C)(OC(=O)c3ccc(OC)cc3)C(=O)C2=CN1CCCCO (stereo not given)	none | RGS4 block valid inactive | M3R Ca ctr inactive | RGS4 inh ctr2 inactive
CC(C)(C)OC(=O)N1CCN(c2ccc(CNC(=O)c3ccc(Cl)cc3)cc2)CC1	none
CCCCNc1c(-c2ccc(-c3cccc(Cl)c3)cc2)nc2ccccn12	none
COc1ccc(Cl)cc1S(=O)(=O)N1CCCC(C(=O)N2CCOCC2)C1 (stereo not given)	none | RGS4 block valid inactive | M3R Ca ctr inactive | RGS4 inh ctr2 inactive
CSCc1cc(N2CCOCC2)nc(-c2ccccc2)n1	none
COc1cc(/C=C(\C#N)C(=O)Nc2cccc(C(=O)O)c2)ccc1OCc1ccc(F)cc1	none
COc1ccc(N(CC(=O)NCCc2ccc(OC)c(OC)c2)S(=O)(=O)c2ccc(OC)c(OC)c2)cc1	none
CCOC(=O)C1=C(CSc2nc3c(cc2C#N)CCC3)OC(N)=C(C#N)C1c1ccccc1 (stereo not given)	none
CC(Nc1nc(-c2ccc(Cl)cc2)cs1)c1nc2cc(Cl)c(N3CCCCC3)cc2n1CCOCCO (stereo not given)	none | M3R Ca ctr inactive | RGS4 inh ctr2 inactive
CC(=O)Nc1ccccc1-c1nc2ccc(C(=O)N3CCN(c4cccc(C)c4)C(C)C3)cc2[nH]c1=O (stereo not given)	none
O=C(Nc1cccnc1)c1cc(-c2ccccc2)on1	none
CC(C)=CCC12Oc3cc(O)ccc3C1(O)Oc1cc(O)c([C@H]3C=C(C)CC(c4ccc(O)cc4O)[C@H]3C(=O)c3ccc(O)cc3O)c(O)c1C2=O (stereo not given in full)	RGS4 block 15 | RGS4 block valid 24% | M3R Ca ctr inactive | RGS4 inh ctr2 inactive
C/C(=N/NC(=O)Cc1ccccc1)c1ccc(C)s1	none
C[C@@H](NC(=O)c1cc2c([nH]c3ccccc32)c(-c2ccccc2)n1)C(=O)O	none
CCOC(=O)/C(=C\c1cn(C)c2ccccc12)[N+](=O)[O-]	MrgX1 antag -4.6, RGS4 block 5.8 | RGS4 block valid 34.0% | M3R Ca ctr inactive | RGS4 inh ctr2 20.0%
O=C1[C@H]2[C@@H](C3CC3)N3C(=O)CN(Cc4ccccn4)C(=O)[C@@]3(Cc3ccccc3)[C@H]2C(=O)N1c1ccccc1	none
O=C(O)c1ccc(/C=C2\COc3ccccc3C2=O)cc1	RGS4 block 30.9 | RGS4 block valid 45.0% | M3R Ca ctr inactive | RGS4 inh ctr2 inactive
COc1cc(/C=C2/C(=O)NN(c3cccc(C)c3)C2=O)ccc1OC(=O)c1ccco1	RGS4 block 6.8 | RGS4 block valid 16% | M3R Ca ctr 31% | RGS4 inh ctr2 inactive
COCCn1cnc2c1c(=O)n(CC(=O)OCC(=O)NCC(F)(F)F)c(=O)n2Cc1ccccc1	none
CCOc1cccc(-c2c(C(=O)N/N=C/c3sccc3C)nnn2-c2nonc2N)c1	none | M3R Ca ctr inactive | RGS4 inh ctr2 inactive
CCC(CC)C(=O)Nc1nnc(SCC(=O)NC(C)(C)C)s1	none
CC(C)(CNC(=O)c1ccccc1F)CNC(=O)c1ccccc1F	none
O=C(Nc1ccc(S(=O)(=O)Nc2cnc3ccccc3n2)cc1)c1ccc(Cl)c([N+](=O)[O-])c1	RGS4 block 8.9, MrgX1 allo act 17 | RGS4 block valid 14% | M3R Ca ctr 56% | RGS4 inh ctr2 inactive
